Assay outcomes as filed in PubChem BioAssay.
Most compounds without a hit are left out; they make up all but 2% or so of the library.
CSN inh: CSN deneddylation inhibition. Purified CSN, SCF-Nedd8-OG deneddylation, fluorescence polarization. 360,000 tested, 0.38% active. inhibition, % at 12.5 µM;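 active means pattern-corrected inhibition above about 35%, with an unprinted fluorescence ratio check between 0.5 and 1.5, limit read from the data, passing the limit was not always enough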
Target sequence (Q92905 whole entry, looked up, one chain of several): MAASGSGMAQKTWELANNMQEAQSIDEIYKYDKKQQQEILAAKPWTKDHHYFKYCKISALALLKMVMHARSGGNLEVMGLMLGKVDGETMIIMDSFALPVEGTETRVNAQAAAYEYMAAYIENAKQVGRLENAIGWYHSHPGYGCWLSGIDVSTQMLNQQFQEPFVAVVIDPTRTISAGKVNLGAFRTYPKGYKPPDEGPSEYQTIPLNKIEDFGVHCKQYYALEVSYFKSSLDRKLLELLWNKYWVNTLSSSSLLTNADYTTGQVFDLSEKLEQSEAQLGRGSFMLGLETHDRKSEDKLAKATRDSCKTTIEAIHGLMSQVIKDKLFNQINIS
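Detection – fluorescence polarization · System – HEK293T-derived human Csn5 enzyme · Controls – substrate-only high control, full reaction low control · Timing – 90 min, room temperature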
STEP inh: blocks human striatal-enriched tyrosine phosphatase. inhibition, % at 20 µM. recombinant STEP, OMFP fluorogenic substrate, fluorescence. AID 588621. 360,000 tested, 0.25% active;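 active means inhibition at 20 µM, scaled per plate between control wells, above about 37%, limit read from the data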
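System: STEP phosphatase, cell-free reaction; Buffer or medium: Bis-Tris pH 6.0 buffer with DTT, detergent; Incubation: 20 min at room temperature, dark; Measured by: fluorescence, 480/540 nm.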
Scp1 inh: inhibitors of human Scp-1 phosphatase. 340,000 tested, 0.88% active. Recombinant Scp1, phosphopeptide, malachite green phosphate absorbance. AID 493091. Q9GZU7. inhibition, % at 20 µM;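 active means inhibition above about 50% at 20 µM, limit read from the data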
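Assay system: SCP-1 catalytic fragment, aa 76-261 | Buffer or medium: Tris acetate buffer pH 5.5 with MgCl2 and Tween-20 | Compound: One concentration, 20 µM, with 1.0% DMSO | Also added: Phospho 17-mer peptide substrate | Signal: Absorbance at 630 nm | Incubation: 45 min enzyme reaction at room temperature | Measure: % inhibition of SCP-1 phosphate liberation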
DNMT1 block: blocks human DNA methyltransferase DNMT1 | P26358 | AID 588458 | inhibition (reported as % activation of signal), % at 10 µM | DNMT1 molecular beacon, Hinp1I cleavage, fluorescence | 360,000 tested, 0.83% active
LMPTP block: blocks human LMPTP phosphatase; recombinant LMPTP-A, OMFP fluorogenic substrate, fluorescence intensity; 360,000 tested, 0.22% active; inhibition, % at 20 µM;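 active means compounds that cut the enzyme signal by at least half of the control window in the single-dose screen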
Target sequence (P24666 whole entry, looked up): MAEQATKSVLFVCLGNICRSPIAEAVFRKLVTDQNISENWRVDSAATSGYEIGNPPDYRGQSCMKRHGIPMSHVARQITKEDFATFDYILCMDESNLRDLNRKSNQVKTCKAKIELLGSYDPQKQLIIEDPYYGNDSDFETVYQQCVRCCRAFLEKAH
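Assay system: LMPTP-A phosphatase enzyme | Input: 0.625 nM enzyme | Also added: Fluorogenic phosphatase substrate OMFP at 400 µM final | Compound dosing: One test concentration per compound, 20 µM, with 3% DMSO overall | Schedule: 50 min enzyme reaction at room temperature, protected from light | Signal: Fluorescence intensity | Benchmarks: no-enzyme and uninhibited controls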
SUMO1-SIM PPI: SUMO1-SIM interaction modulation; P63165; SUMO1 binding to a labelled peptide, TR-FRET, 1 h; inhibition, % at 20 µM; 360,000 tested, 0.33% active; AID 602429; in the data active means inhibition above about 37%
Target sequence (P63165 whole entry, looked up): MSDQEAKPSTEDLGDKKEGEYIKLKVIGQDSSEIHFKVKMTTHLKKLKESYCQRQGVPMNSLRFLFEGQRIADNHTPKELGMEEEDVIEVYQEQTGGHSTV
CSN deneddyl val: Csn5 (human) deneddylation inhibition, single-concentration validation | shares compounds with CSN inh | Csn5 deneddylation of SCF-Nedd8OG, fluorescence polarization, 90 min | inhibition, % at 16.6 µM | 540 tested, 62% active
MMP2 cntr CSN: blocks human MMP-2 in a CSN deneddylation counter-screen. inhibition, % at 16.6 µM. shares compounds with CSN inh. AID 720655. recombinant MMP-2, FRET substrate fluorescence, 60 min. 540 tested, 33% active;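 active means corrected plate-normalized z-score of 5 or more, or -5 or less, or inhibition of 15% or more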
Thrombin counter: blocks bovine thrombin in a CSN deneddylation counter-screen. bovine thrombin cleavage of Ub4-pepOG, fluorescence polarization. 540 tested, 49% active. shares compounds with CSN inh. AID 720656. inhibition, % at 16.6 µM;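 active means inhibition at or above a set limit, with a fluorescence interference ratio between 0.5 and a set maximum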
A number is an active result; . = inactive; / = not tested or not shown. Unless noted, no stated cut-off is given here; in the data, active means inhibition above about 50%; inactive means the rest.

SMILES | CSN inh | STEP inh | Scp1 inh | DNMT1 block | LMPTP block | SUMO1-SIM PPI | CSN deneddyl val | MMP2 cntr CSN | Thrombin counter
O=C1c2cccnc2C(=O)N1Cc1ccc(S(=O)(=O)N2CCOc3ccc(Cl)cc32)cc1 | . | . | . | . | . | . | / | / | /
COc1cccc(/C=N/NC(=O)c2c(C)nc3ccc(Br)cn23)c1O | 45 | . | . | . | . | . | . | . | .
COc1ccc([N+](=O)[O-])cc1NC(=S)NC(C)=O | . | . | . | . | . | . | / | / | /
Oc1csc(Cc2nc(-c3ccc(-c4ccccc4)cc3)cs2)n1 | . | . | . | . | . | . | / | / | /
O=C(Nc1nc(-c2ccco2)c(-c2ccco2)s1)c1ccc(F)cc1F | 44.5 | . | . | . | . | . | 102.7 | . | .
COc1ccccc1NS(=O)(=O)c1cc(N=N/C(C(=O)Nc2ccc(Cl)cc2)=C(/C)O)ccc1C | . | . | . | . | . | . | / | / | /
OCCC1CN(Cc2ccccc2-c2ccco2)CCN1Cc1ccccc1 (stereo not drawn) | . | . | . | . | . | . | / | / | /
O=C1c2cccc(NCCCNCCO)c2C(=O)c2cccc(NCCCNCCO)c21 | 94 | . | . | . | . | . | . | 34 | .
COc1ccc(NS(=O)(=O)c2cccc(C(=O)N/N=C/c3ccccn3)c2)cc1 | . | . | . | . | . | . | / | / | /
COc1cc(/C=N/N2C(=O)CSC2=S)cc(Br)c1O | 117.8 | . | . | . | . | . | . | 24.1 | 88.5
CN(C)c1ccc(/C=C2\C(=N)N3N=C(CC(=O)N4CCCCC4)SC3=NC2=O)cc1 | 90 | . | . | . | . | . | 76 | -57 | 94
O=c1[nH]c(Nc2ccccn2)cc2ccccc12 | . | . | . | . | . | . | / | / | /
C/C=C(\C)C(=O)NCCN1C2=NC[C@@H](Cc3ccccc3)N2C[C@@H]1Cc1ccc(OC)cc1 | . | . | . | . | . | . | / | / | /
O=[N+]([O-])c1ccc(N/N=C/C=C/c2ccco2)cc1 | 56.3 | . | . | . | . | . | 51.5 | . | 43.5
Cc1ccc(S(N)(=O)=O)cc1NC(=O)/C=C/c1ccc2c(c1)OCO2 | . | . | . | . | . | . | / | / | /
C#CCN1C(=O)S/C(=C/C=C/c2ccc(N(C)C)cc2)C1=O | 59.4 | . | . | . | . | . | 53.6 | -68.7 | 70.9
COc1ccc(-c2nnc(-c3ccc(F)cc3)o2)cc1 | . | . | . | . | . | . | / | / | /
CCN(CC)c1ccc(C=Nc2ccc(N(C)C)cc2)c(O)c1 | 42.5 | . | . | . | . | . | 127.7 | . | 37.3
O=C(N/N=C/c1cc(Br)cc(Cl)c1O)c1ccc2c(c1)OCO2 | 100 | 99 | 91 | . | 74 | . | . | 29 | 20
COc1cc(/C=C2\SC(c3ccc(C)cc3)=NC2=O)ccc1O | 72 | . | . | . | . | . | . | . | 50
Cc1ccc(S(=O)c2ccc([N+](=O)[O-])c3nonc23)cc1 (stereo not drawn) | 42 | . | / | . | . | . | 83 | -50 | .
CCOc1ccc(NC(=O)/C(C#N)=C/c2ccc(N3CCCC3)c(C)c2)cc1 | 46 | . | . | . | . | . | 99 | . | 25
COc1ccc(/C=C2\C(=O)NC(=S)N2C(=O)c2ccc(C)cc2)cc1 | 48 | . | . | . | . | . | . | . | 37
Cc1nnsc1C(=O)N/N=C/c1ccc2ccccc2c1O | 68 | . | . | . | . | . | . | -34 | 77
COc1ccccc1Nc1c([N+](=O)[O-])cc(C)cc1[N+](=O)[O-] | . | . | . | . | . | . | / | / | /
SMILES | CSN inh | STEP inh | Scp1 inh | DNMT1 block | LMPTP block | SUMO1-SIM PPI | CSN deneddyl val | MMP2 cntr CSN | Thrombin counter
CN(C)c1ccc(/C=C/C(=O)c2cc(Cl)ccc2O)cc1 | 71 | . | . | . | . | . | 68 | . | 42
O=C(N/N=C/c1ccc([N+](=O)[O-])o1)C(=O)Nc1ccc(C(=O)O)cc1 | . | . | . | . | . | . | / | / | /
COc1cccc(/C=N/NC(=O)CSc2ccccc2C)c1O | 100 | . | . | . | . | . | 112 | . | .
CSc1n[nH]c(NCc2ccc(Cl)cc2)n1 | . | . | . | . | . | . | / | / | /
O=C(Nc1nc(-c2cccnc2)cs1)c1ccccc1[N+](=O)[O-] | . | . | . | . | . | . | / | / | /
Nc1ccc(/C=C/C(=O)c2cccs2)cc1 | 40 | . | . | . | . | . | 72 | . | 32
COC1=CC(=Cc2c(N)n3nc(CC(=O)N4CCOCC4)sc3nc2=O)C=C(OC)C1=O | 88 | . | . | . | . | . | 94 | . | 83
CCCOc1ccc(C(=O)Nc2cc(S(=O)(=O)N3CCOCC3)ccc2N2CCOCC2)cc1 | . | . | . | . | . | . | / | / | /
O=C(O)c1cccc(-c2ccc(/C=N/Nc3ccc([N+](=O)[O-])cc3)o2)c1 | 92.5 | . | . | . | . | . | 50.6 | . | .
Oc1ccccc1C=NNC(=S)Nc1ccc(F)cc1 | . | . | . | . | . | . | / | / | /
COC(=O)c1ccc2c(c1)C(C)(C)C(/C=C/c1ccccc1O)=[N+]2C | 43.8 | . | 99.4 | . | . | . | 68.1 | . | 29.6
Cc1cc(N2CCN(C)CC2)ccc1NC(=O)c1cccc(S(=O)(=O)N2CCc3ccccc3C2)c1 | 108 | . | . | . | . | . | 53 | . | .
COc1cc(/C=C2\SC(=S)N(CCC(=O)Nc3ccc(O)cc3)C2=O)cc(OC)c1OC | . | . | . | . | . | . | / | / | /
O=C(N/N=C/c1ccc2c(c1)OCO2)c1cc(-c2ccccc2)nc2ccccc12 | . | . | . | . | . | . | / | / | /
Cc1cc(N2CCN(c3ccc([N+](=O)[O-])c4cccnc34)CC2)c2ccccc2n1 | 59.4 | . | . | . | 96.8 | . | 105.2 | . | .
CCOc1ccc(/C=C/C2=Cc3c(sc(NC(=O)CSc4n[nH]c(N)n4)c3C#N)C(C)(C)C2)cc1 | 44.0 | . | . | . | . | . | 71.8 | . | 35.3
CSCC[C@H](NC(=O)Nc1cccc(Br)c1)C(=O)O | . | . | . | . | . | . | / | / | /
CN(CC(=O)Nc1ccccc1Cl)C(=O)CSc1nncn1C | . | . | . | . | . | . | / | / | /
CC(=O)c1cccc(NS(=O)(=O)c2ccc(-c3cc(C)no3)s2)c1 | . | . | . | . | . | . | / | / | /
Cc1ccc2nc(/C(C#N)=C\c3ccc([N+](=O)[O-])o3)[nH]c2c1 | 52 | . | . | . | . | . | . | 18 | 44
